Test results as given in ChEMBL document CHEMBL4680220, “Synthesis and biological evaluation of acridine-based histone deacetylase inhibitors as multitarget agents against Alzheimer's disease” (Eur J Med Chem, 2020).

Key:
[1] = target: T1, Class 1 histone deacetylase (Homo sapiens, UniProt Q13547+O15379+Q92769+Q9BY41); assay: Inhibition of class 1 HDAC in human HeLa cell nuclear extract using Boc-Lys(Ac)-AMC as substrate preincubated for 5 mins followed by substrate addition and measured after 30 mins by fluorescence assay; format: cell-based
T1 sequence (O15379 whole entry, looked up): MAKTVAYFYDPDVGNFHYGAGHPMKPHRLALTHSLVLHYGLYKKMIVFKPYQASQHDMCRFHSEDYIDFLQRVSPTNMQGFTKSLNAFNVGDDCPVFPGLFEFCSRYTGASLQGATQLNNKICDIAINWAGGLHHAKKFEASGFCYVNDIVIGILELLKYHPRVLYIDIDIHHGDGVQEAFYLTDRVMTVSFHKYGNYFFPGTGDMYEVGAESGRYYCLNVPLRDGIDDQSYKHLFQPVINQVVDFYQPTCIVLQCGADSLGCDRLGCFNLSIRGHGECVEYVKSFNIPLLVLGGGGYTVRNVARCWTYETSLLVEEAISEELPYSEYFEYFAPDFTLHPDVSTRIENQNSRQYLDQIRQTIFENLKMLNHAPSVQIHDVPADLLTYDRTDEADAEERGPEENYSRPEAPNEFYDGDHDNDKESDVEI
T1 sequence (Q13547 whole entry, looked up): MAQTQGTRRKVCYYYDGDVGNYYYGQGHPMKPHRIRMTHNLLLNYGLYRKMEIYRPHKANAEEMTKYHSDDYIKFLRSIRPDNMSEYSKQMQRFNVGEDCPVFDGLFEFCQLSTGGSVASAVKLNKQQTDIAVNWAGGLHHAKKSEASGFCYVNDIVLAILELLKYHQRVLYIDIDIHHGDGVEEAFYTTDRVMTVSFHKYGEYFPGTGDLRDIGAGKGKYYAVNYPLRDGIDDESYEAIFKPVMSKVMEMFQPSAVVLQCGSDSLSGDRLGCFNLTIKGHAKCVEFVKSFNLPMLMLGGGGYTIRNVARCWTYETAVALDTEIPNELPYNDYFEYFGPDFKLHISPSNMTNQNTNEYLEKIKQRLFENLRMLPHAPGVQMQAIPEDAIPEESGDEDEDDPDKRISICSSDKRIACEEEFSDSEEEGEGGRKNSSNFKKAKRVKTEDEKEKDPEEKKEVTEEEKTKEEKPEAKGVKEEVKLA
T1 sequence (Q92769 whole entry, looked up): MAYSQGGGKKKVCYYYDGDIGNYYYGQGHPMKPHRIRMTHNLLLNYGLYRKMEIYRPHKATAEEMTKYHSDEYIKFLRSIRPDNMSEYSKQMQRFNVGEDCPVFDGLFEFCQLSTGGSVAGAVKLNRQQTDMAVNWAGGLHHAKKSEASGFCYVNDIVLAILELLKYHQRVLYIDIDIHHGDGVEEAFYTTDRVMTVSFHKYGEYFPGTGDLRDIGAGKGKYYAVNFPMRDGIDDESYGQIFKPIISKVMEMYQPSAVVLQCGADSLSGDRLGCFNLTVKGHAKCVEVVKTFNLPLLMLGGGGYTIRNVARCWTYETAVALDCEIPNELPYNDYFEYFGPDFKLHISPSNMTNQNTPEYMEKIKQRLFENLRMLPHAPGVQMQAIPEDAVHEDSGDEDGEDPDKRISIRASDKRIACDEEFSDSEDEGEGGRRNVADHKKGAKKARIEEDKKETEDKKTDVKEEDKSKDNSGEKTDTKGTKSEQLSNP
T1 sequence (Q9BY41 whole entry, looked up): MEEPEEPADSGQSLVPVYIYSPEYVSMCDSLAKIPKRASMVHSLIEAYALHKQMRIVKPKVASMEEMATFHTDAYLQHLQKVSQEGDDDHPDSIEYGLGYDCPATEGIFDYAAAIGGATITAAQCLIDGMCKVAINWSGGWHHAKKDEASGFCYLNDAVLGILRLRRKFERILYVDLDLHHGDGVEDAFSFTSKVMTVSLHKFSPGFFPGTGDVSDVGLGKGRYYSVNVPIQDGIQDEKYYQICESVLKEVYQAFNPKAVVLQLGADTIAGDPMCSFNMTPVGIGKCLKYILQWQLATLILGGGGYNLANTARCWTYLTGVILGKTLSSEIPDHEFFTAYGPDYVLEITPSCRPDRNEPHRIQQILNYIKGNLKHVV

[2] = target: T2, Protein deacetylase HDAC6 (Homo sapiens, UniProt Q9UBN7); assay: Inhibition of recombinant human full-length N-terminal GST-tagged HDAC6 expressed in baculovirus infected Sf9 insect cells using Boc-Lys(Ac)-AMC as substrate preincubated for 5 mins followed by substrate addition and measured after 30 mins by fluorescence assay
T2 sequence (Q9UBN7 whole entry): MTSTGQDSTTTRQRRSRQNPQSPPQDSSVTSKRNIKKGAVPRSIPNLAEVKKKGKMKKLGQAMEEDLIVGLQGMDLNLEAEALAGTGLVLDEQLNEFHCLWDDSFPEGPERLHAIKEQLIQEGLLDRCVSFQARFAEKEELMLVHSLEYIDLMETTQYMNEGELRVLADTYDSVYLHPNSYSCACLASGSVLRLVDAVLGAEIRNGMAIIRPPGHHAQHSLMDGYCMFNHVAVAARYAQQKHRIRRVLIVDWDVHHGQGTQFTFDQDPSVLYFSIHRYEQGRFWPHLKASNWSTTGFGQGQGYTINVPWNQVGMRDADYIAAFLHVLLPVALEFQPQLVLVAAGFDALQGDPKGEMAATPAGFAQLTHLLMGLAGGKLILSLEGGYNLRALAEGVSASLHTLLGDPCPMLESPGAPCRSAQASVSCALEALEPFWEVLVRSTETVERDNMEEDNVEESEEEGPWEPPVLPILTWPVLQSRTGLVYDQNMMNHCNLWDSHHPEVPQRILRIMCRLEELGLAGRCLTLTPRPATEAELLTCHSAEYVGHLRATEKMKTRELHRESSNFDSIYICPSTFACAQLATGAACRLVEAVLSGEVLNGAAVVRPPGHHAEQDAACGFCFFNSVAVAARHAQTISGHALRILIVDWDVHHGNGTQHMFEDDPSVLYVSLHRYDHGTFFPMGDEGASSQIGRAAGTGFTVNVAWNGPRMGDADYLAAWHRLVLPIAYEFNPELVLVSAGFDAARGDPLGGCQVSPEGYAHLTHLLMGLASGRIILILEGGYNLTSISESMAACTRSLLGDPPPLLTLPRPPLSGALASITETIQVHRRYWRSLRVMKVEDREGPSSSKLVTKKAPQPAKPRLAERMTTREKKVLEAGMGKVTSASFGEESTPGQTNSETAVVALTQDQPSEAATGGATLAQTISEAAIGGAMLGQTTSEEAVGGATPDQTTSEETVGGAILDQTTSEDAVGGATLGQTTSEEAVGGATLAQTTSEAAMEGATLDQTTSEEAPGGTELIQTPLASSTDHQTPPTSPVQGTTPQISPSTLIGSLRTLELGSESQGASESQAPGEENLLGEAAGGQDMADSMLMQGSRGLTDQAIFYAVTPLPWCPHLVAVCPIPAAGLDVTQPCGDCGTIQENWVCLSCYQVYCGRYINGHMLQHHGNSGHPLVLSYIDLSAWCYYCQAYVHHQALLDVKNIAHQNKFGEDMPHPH

[3] = target: Amyloid-beta precursor protein (Homo sapiens, UniProt P05067); assay: Disaggregation of self-induced amyloid beta (1 to 42) (unknown origin) preformed fibrils at 10 uM measured after 24 hrs by thioflavin-T fluorescence assay relative to control
In short: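 Aβ1-42 (10 µM) with 10 µM ThT and 1 mM EDTA in 50 mM phosphate buffer (150 mM NaCl, pH 7.4) pre-aggregated 24 h at 37 °C, 700 rpm; fluorescence read (ex 440/em 486 nm). Compound then added and incubated a further 24 h at 37 °C before re-reading. Disaggregation = (first − second reading)/first reading. Triplicate.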

Acetylcholinesterase = Acetylcholinesterase (Homo sapiens, UniProt P22303); assay: Inhibition of recombinant human C-terminal 6His-tagged AChE (Glu32 to Leu614 residues) expressed in CHO cells using acetylthiocholine iodide as substrate preincubated for 5 mins measured after 15 mins by DTNB reagent based assay
Sequence of Acetylcholinesterase (P22303 whole entry): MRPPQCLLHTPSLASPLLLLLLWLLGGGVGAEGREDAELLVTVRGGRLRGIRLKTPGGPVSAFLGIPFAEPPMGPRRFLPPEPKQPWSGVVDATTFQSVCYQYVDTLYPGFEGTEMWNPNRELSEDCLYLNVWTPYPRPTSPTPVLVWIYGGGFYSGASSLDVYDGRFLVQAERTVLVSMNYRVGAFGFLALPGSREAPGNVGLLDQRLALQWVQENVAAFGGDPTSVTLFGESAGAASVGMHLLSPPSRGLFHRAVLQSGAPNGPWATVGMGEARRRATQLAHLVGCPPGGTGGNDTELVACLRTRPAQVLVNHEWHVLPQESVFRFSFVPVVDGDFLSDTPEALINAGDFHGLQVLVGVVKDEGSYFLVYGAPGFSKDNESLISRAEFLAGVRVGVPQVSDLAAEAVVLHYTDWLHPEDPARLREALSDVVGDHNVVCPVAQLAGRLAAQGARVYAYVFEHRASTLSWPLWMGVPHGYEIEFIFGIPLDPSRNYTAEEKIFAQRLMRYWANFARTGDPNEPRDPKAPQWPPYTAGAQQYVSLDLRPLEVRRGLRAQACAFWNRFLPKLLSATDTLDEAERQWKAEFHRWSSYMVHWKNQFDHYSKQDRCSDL
In short: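 Enzyme, compounds, acetylthiocholine iodide and DTNB diluted in 100 mM phosphate buffer pH 7.4. AChE was preincubated with the compound at varying concentrations for 5 min at 37 °C. The reaction was started with 1 mM ATCI solution and run 15 min at 37 °C. 2 mM DTNB solution was then added for 5 min. Absorbance read at 412 nm. IC50 set 0.1% DMSO wells as 100% and no-enzyme wells as 0%. Run in triplicate.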

Histone deacetylase 1 = Histone deacetylase 1 (Homo sapiens, UniProt Q13547); assay: Inhibition of recombinant human C-terminal FLAG/His-tagged HDAC1 (1 to 482 residues) expressed in Sf9 insect cells using fluor de lys SIRT1 as substrate preincubated for 5 mins followed by substrate addition and measured after 30 mins by fluorescence assay
Sequence of Histone deacetylase 1 (Q13547 whole entry, the tested form may be a part): as the sequence (Q13547 whole entry, looked up) above

Histone deacetylase 2 = Histone deacetylase 2 (Homo sapiens, UniProt Q92769); assay: biochemical; format: cell-based, Sf9
Sequence of Histone deacetylase 2 (Q92769 whole entry, the tested form may be a part): as the sequence (Q92769 whole entry, looked up) above

[4] = target: Histone deacetylase 3/Nuclear receptor corepressor 2 (HDAC3/NCoR2) (Homo sapiens, UniProt O15379); assay: Inhibition of human recombinant C-terminal His-tagged HDAC3 (1 to 428 residues)/N-terminal GST-tagged NCOR2 (395 to 489 residus) expressed in baculovirus infected Sf9 insect cells using fluor de lys SIRT1 as substrate preincubated for 5 mins followed by substrate addition and measured after 30 mins by fluorescence assay
Sequence of Histone deacetylase 3/Nuclear receptor corepressor 2 (HDAC3/NCoR2) (O15379 whole entry, the tested form may be a part): as the sequence (O15379 whole entry, looked up) above
Sequence of Histone deacetylase 3/Nuclear receptor corepressor 2 (HDAC3/NCoR2) (Q9Y618 whole entry, further chain, the tested form may be a part): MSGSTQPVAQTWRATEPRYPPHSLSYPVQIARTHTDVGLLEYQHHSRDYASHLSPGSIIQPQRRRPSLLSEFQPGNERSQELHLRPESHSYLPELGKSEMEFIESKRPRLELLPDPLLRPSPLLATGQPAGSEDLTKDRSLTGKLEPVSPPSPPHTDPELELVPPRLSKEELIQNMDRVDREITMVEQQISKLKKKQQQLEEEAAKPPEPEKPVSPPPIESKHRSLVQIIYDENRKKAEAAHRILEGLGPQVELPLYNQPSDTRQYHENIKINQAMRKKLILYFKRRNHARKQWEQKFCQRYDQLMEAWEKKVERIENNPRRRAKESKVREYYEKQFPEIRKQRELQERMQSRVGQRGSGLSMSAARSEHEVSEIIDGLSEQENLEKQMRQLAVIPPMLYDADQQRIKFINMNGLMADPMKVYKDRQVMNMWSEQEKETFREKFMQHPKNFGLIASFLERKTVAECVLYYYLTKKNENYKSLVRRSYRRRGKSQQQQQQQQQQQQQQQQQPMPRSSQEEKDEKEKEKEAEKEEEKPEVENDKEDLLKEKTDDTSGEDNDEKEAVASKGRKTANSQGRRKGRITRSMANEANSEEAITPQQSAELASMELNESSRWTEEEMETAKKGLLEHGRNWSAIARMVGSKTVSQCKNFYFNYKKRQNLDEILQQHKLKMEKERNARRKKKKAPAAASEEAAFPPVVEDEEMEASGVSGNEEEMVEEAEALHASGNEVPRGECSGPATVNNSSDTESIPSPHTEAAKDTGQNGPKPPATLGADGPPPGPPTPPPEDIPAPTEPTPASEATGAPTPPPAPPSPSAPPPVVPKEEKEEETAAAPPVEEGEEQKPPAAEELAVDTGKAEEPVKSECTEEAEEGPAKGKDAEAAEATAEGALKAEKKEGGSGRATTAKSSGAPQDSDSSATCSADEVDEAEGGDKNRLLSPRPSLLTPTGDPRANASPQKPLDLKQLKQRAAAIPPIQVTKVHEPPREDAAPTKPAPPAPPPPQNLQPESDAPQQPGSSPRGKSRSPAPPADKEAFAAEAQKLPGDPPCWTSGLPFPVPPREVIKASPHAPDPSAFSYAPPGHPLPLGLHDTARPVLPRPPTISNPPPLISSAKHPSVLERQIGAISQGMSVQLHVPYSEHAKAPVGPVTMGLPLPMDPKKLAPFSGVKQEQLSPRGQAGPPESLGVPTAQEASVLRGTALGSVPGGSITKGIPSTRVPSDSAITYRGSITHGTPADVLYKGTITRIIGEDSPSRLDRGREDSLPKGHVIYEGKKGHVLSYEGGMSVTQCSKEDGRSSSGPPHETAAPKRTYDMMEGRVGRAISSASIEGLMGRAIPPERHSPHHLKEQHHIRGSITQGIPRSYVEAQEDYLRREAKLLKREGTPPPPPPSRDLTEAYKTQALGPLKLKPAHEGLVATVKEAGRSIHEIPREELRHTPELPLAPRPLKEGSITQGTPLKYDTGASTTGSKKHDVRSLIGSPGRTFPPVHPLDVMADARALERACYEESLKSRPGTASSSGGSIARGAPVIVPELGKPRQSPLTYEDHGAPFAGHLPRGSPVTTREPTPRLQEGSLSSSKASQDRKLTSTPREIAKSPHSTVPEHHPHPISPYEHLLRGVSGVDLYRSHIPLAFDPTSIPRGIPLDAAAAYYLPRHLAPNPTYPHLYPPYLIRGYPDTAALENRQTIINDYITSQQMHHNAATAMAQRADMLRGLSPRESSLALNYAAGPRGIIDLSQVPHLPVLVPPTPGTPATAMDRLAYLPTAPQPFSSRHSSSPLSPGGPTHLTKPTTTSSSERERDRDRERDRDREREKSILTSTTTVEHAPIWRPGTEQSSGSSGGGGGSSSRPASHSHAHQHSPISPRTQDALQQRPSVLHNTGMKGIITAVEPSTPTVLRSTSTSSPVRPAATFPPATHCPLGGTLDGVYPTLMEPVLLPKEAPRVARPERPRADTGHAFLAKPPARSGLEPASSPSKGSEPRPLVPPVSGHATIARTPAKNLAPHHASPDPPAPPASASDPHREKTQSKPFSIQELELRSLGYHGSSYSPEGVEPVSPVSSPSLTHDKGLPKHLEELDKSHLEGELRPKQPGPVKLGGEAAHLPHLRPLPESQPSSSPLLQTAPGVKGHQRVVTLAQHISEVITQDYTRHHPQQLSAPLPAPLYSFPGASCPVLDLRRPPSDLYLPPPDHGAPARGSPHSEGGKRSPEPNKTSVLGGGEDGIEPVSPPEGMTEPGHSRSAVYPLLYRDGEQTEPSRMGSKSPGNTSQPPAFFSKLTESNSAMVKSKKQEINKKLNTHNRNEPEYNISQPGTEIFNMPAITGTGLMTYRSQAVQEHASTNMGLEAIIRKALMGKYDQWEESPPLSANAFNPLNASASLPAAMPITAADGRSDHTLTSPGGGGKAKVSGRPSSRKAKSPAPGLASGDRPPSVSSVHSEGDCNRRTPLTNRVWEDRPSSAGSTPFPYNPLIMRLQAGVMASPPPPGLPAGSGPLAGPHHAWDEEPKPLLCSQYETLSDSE

[5] = target: T1, Class 1 histone deacetylase; assay: Inhibition of Class 1 HDAC in […] cells assessed as increase in acetylated Histone H3 level measured after 24 hrs by Western blot analysis; format: cell-based; conditions: for inhibition: Mus musculus
Hippocampal neurone = assay: Induction of neurite outgrowth in Sprague-Dawley rat primary hippocampal neurons assessed as increase in number of axonal and dendritic neurite incubated for 3 days by DAPI staining based immunofluorescence microscopic analysis; format: functional; conditions: time 3.0 day
In short: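 Primary hippocampal neurons from embryonic Sprague-Dawley rats, plated on poly-D-lysine and kept in B27-neurobasal medium. Treated with DMSO or compound from DIV3 for three days, fixed at DIV6 in 4% paraformaldehyde. Axons stained with anti-tau, dendrites with anti-MAP2, nuclei with DAPI; fluorescence microscopy. At least 20 neurons traced for number and length of primary, secondary and tertiary neurites.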

[6] = Elimination rate constant in human liver microsomes at 1 uM preincubated for 3 mins followed by NADPH addition and measured up to 60 mins by LC-MS/MS analysis; format: ADME, Microsome; conditions: time <=63 min
In short: (§1)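 Mixed-gender human liver microsomes with test article at 1 µM final. Testosterone (5 µM) run separately as control. Mixture without cofactor equilibrated 3 min at 37 °C in a shaking water bath, then started with cofactor. Aliquots taken at 0, 10, 20, 30 and 60 min. CLint = k/P, where k is the elimination rate constant and P is the incubation protein concentration.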

[7] = Intrinsic clearance in human liver microsomes at 1 uM preincubated for 3 mins followed by NADPH addition and measured up to 60 mins by LC-MS/MS analysis; format: ADME, Microsome; conditions: 1 h, time <=63 min; in short: as §1

Row | SMILES | IC50 [1] | IC50 [2] | inhibition [3] | IC50 (Acetylcholinesterase) | IC50 (Histone deacetylase 1) | IC50 (Histone deacetylase 2) | IC50 [4] | EC50 [5] | inhibition [5] | Activity (Hippocampal neurone) | k el at 1 h, 1 µM [6] | CLint [7]
1 | O=C(NO)c1ccc(Nc2c3ccccc3nc3ccccc23)cc1 | 0.55 µM | 0.025 µM | 41% | 0.72 µM | 0.34 µM | 1.57 µM | 1.22 µM | 7.96 µM | Dose-dependent effect | Dose-dependent effect | 0.00034 s⁻¹ | 40.7 µL/min/mg
2 | O=C(NO)c1ccc(Nc2c3ccccc3nc3ccc(Br)cc23)cc1 | 0.16 µM | 0.026 µM | 70% | 0.88 µM | 0.09 µM | 0.48 µM | 0.33 µM | 0.58 µM | Dose-dependent effect | Dose-dependent effect | 0.000305 s⁻¹ | 36.6 µL/min/mg
